From ChEMBL document CHEMBL1148530, “Discovery of new antitubercular oxazolyl thiosemicarbazones” (J Med Chem, 2006)
Values after ≈ are worked out from the molar mass of the structure shown. Active and inactive are the calls of the source. The rule behind the calls is not given here.

Assays:
[1] = tested on: Vero; assay: Cytotoxicity against Vero cell line; format: functional, cell-based; details: Chlorocebus sabaeus
[2] = tested on: Mycobacterium tuberculosis; assay: Antimycobacterial activity against Mycobacterium tuberculosis H37Rv; format: functional
Method in brief: (§1)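 MIC determined by agar dilution, following the NCCLS-recommended approach, in duplicate. Strains were M. tuberculosis H37Rv and a multidrug-resistant M. tuberculosis. Concentrations were tested up to 25 µg/mL.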

[3] = tested on: Vero; assay: Selectivity index, IC50 for Vero cell line/ MIC for Mycobacterium tuberculosis H37Rv; format: functional
Method in brief: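 Vero cells were exposed to compound at 62.5 µg/mL for 72 h. Viability was read by MTT conversion to formazan. Selectivity index is the Vero IC50 divided by the agar-dilution MIC against the listed strain.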

[4] = tested on: Mycobacterium tuberculosis; assay: Activity against Mycobacterium tuberculosis H37Rv infected in CD1 mouse assessed as decrease in bacterial load relative to control in lung at 50 mg/kg, ip; format: functional; details: route intraperitoneal
Method in brief: (§2)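 Female CD-1 mice, 6 weeks old, infected intravenously via the caudal vein with about 10⁷ viable M. tuberculosis ATCC 35801. Intraperitoneal treatment for 10 days after inoculation.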

[5] = tested on: Mycobacterium tuberculosis; assay: Activity against Mycobacterium tuberculosis H37Rv infected in CD1 mouse assessed as decrease in bacterial load relative to control in spleen at 50 mg/kg, ip; format: functional; details: route intraperitoneal; method in brief: as §2
[6] = tested on: Mycobacterium tuberculosis; assay: Antimycobacterial activity against Mycobacterium tuberculosis H37Rv at 25 ug/ml; format: functional, organism-based; method in brief: as §1
[7] = tested on: Mycobacterium tuberculosis; assay: Activity against Mycobacterium tuberculosis H37Rv infected in CD1 mouse assessed as decrease in bacterial load relative to control in lung at 25 mg/kg, ip; format: functional; details: route intraperitoneal; method in brief: as §2
[8] = tested on: Mycobacterium tuberculosis; assay: Activity against Mycobacterium tuberculosis H37Rv infected in CD1 mouse assessed as decrease in bacterial load relative to control in spleen at 25 mg/kg, ip; format: functional; details: route intraperitoneal; method in brief: as §2

SMILES	IC50 [1] [µg/mL]	MIC [2] [µg/mL]	also measured
C/C(=N\N=C(/S)Nc1ncc(C2CCC2)o1)c1ccc([N+](=O)[O-])cc1	62.5 (≈ 174 µM)	0.2 (≈ 0.556 µM)	–
C/C(=N\N=C(/S)Nc1ncc(C2CCC2)o1)c1ccccc1O	–	3.12 (≈ 9.44 µM)	–
CC[C@@H](CO)NCCN[C@@H](CC)CO [ETHAMBUTOL]	> 62.5	1.56 (≈ 7.64 µM)	–
Cc1ccc(/C=N/N=C(\S)Nc2ncc(C3CCC3)o2)cc1	< 62.5	3.12 (≈ 9.92 µM)	–
S=C(NN=C(c1ccccc1)c1ccccc1)Nc1ncc(C2CCC2)o1	> 62.5	0.1 (≈ 0.266 µM)	Selectivity index [3]: >1250
O=[N+]([O-])c1cccc(/C=N/N=C(\S)Nc2ncc(C3CCC3)o2)c1	< 62.5	0.78 (≈ 2.26 µM)	–
S=C(N/N=C/c1ccc(Cl)cc1)Nc1ncc(C2CCC2)o1	–	1.56 (≈ 4.66 µM)	–
Oc1[nH]c2ccccc2c1/N=N/C(S)=N/c1ncc(C2CCC2)o1	–	25 (≈ 73.2 µM)	–
Oc1ccccc1/C=N/N=C(\S)Nc1ncc(C2CCC2)o1	–	6.25 (≈ 19.8 µM)	–
O=[N+]([O-])c1ccccc1/C=N/N=C(\S)Nc1ncc(C2CCC2)o1	–	0.78 (≈ 2.26 µM)	–
O=[N+]([O-])c1ccc(/C=N/N=C(\S)Nc2ncc(C3CCC3)o2)cc1	< 62.5	0.39 (≈ 1.13 µM)	–
CO[C@H]1/C=C/O[C@@]2(C)Oc3c(C)c(O)c4c(O)c(c(/C=N/N5CCN(C)CC5)c(O)c4c3C2=O)NC(=O)/C(C)=C\C=C\[C@H](C)[C@H](O)[C@@H](C)[C@@H](O)[C@@H](C)[C@H](OC(C)=O)[C@@H]1C [RIFAMPIN]	> 62.5	0.1 (≈ 0.122 µM)	–
COc1c(N2CCNC(C)C2)c(F)cc2c(=O)c(C(=O)O)cn(C3CC3)c12 (stereo not drawn) [GATIFLOXACIN]	> 62.5	0.2 (≈ 0.533 µM)	Log10 cfu [4]: 6.02; Log10 cfu [5]: 6.24
S=C(NN=C(Cc1ccccc1)Cc1ccccc1)Nc1ncc(C2CCC2)o1	–	6.25 (≈ 15.4 µM)	–
COc1ccc(/C=N/N=C(\S)Nc2ncc(C3CCC3)o2)cc1	–	6.25 (≈ 18.9 µM)	–
C/C(=N\N=C(/S)Nc1ncc(C2CCC2)o1)c1ccc(N)cc1	62.5 (≈ 190 µM)	0.78 (≈ 2.37 µM)	–
Oc1[nH]c2ccc(F)cc2c1/N=N/C(S)=N/c1ncc(C2CCC2)o1	–	12.5 (≈ 34.8 µM)	–
C/C(=N\N=C(/S)Nc1ncc(C2CCC2)o1)c1ccc(O)cc1	–	3.12 (≈ 9.44 µM)	–
S=C(N/N=C(\c1ccccc1)c1ccc(Br)cc1)Nc1ncc(C2CCC2)o1	> 62.5	0.05 (≈ 0.11 µM)	Log10 cfu [4]: 5.78; Log10 cfu [5]: 5.12
C/C(=N\N=C(/S)Nc1ncc(C2CCC2)o1)c1ccccc1	–	3.12 (≈ 9.92 µM)	–
COc1cc(/C=N/N=C(\S)Nc2ncc(C3CCC3)o2)ccc1O	–	12.5 (≈ 36.1 µM)	–
CN(C)c1ccc(/C=N/N=C(\S)Nc2ncc(C3CCC3)o2)cc1	–	3.12 (≈ 9.08 µM)	–
C/C(=N\N=C(/S)Nc1ncc(C2CCC2)o1)c1ccc(C)cc1	–	0.78 (≈ 2.37 µM)	–
N/N=C(\S)Nc1ncc(C2CCC2)o1	–	–	Activity [6]: inactive
NNC(=O)c1ccncc1 [ISONIAZID]	> 62.5	0.05 (≈ 0.365 µM)	Log10 cfu [7]: 5.12; Log10 cfu [8]: 4.11
